# Columns and labels:
# Homo sapiens [1] = organism: Homo sapiens; assay: Selectivity ratio of Ki for mu opioid receptor (unknown origin) to ratio of Ki for kappa opioid receptor (unknown origin)
# [2] = biological target: T1, Kappa-type opioid receptor (Homo sapiens, UniProt P41145); assay: Displacement of [3H]U69593 from kappa opioid receptor (unknown origin) expressed in HEK293T cells after 1.5 hrs by radioligand binding assay; format: cell-based, HEK-293T
# Procedure, shortened: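 HEK293T cells stably expressing KOR were hypotonically lysed in 50 mM Tris-HCl, 10 mM MgCl2, 0.1 mM EDTA, pH 7.4, and membranes were pelleted. Samples were filtered onto PEI-soaked GF/A filters and scintillation counted. Ki came from a one-site competition fit.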
# Mu-type opioid receptor = Mu-type opioid receptor (Homo sapiens, UniProt P35372); assay: Displacement of [3H]DAMGO from mu opioid receptor (unknown origin) expressed in HEK293T cells after 1.5 hrs by radioligand binding assay; format: cell-based, HEK-293T
# [3] = biological target: T1, Kappa-type opioid receptor; assay: Inhibition of human kappa opioid receptor expressed in HEK293T cells assessed as inhibition of cAMP production after 30 mins; format: functional, cell-based, HEK-293T
# [4] = biological target: Delta-type opioid receptor (Homo sapiens, UniProt P41143); assay: Displacement of [3H]DADLE from delta opioid receptor (unknown origin) expressed in HEK293T cells after 1.5 hrs by radioligand binding assay; format: cell-based, HEK-293T
# Homo sapiens [5] = organism: Homo sapiens; assay: Selectivity ratio of Ki for delta opioid receptor (unknown origin) to ratio of Ki for kappa opioid receptor (unknown origin)
# T1 sequence (P41145 whole entry): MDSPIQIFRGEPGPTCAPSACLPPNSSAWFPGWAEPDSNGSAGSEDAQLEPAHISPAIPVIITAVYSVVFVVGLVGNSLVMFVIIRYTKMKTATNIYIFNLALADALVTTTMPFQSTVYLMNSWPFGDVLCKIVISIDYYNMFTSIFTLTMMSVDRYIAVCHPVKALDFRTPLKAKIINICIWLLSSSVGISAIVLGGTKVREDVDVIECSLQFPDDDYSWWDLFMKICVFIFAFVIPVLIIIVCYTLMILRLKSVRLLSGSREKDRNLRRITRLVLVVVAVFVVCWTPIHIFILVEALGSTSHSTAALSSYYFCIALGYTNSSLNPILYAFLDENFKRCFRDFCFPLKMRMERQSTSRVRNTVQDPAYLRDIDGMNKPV
# Chain of Mu-type opioid receptor (P35372 whole entry): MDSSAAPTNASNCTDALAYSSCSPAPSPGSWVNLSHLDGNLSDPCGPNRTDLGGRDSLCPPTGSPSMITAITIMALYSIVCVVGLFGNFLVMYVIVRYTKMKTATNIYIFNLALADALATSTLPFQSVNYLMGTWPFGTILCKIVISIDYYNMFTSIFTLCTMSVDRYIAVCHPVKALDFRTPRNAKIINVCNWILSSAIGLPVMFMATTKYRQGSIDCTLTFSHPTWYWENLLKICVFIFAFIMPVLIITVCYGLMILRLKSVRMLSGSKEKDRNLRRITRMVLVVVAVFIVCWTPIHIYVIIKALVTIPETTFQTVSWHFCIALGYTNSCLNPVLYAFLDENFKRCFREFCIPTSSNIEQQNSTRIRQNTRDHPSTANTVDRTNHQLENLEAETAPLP
# Chain of Delta-type opioid receptor (P41143 whole entry): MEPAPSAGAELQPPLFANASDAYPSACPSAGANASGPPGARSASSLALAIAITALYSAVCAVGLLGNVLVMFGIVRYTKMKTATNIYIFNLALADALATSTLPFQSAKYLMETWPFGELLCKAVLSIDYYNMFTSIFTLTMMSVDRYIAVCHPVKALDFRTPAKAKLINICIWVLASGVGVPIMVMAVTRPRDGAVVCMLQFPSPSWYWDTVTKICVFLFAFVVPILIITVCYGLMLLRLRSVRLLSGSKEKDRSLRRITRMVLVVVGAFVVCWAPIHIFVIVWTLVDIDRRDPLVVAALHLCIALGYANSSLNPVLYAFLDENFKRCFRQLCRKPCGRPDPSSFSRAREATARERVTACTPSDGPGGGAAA
SMILES,Ratio Ki (Homo sapiens [1]),Ki [2] [nM],Ki (Mu-type opioid receptor) [nM],EC50 [3] [nM],Ki [4] [nM],Ratio Ki (Homo sapiens [5])
COC(=O)[C@@H]1C[C@H](OC(=O)/C=C/c2ccsc2)C(=O)[C@H]2[C@@]1(C)CC[C@H]1C(=O)O[C@H](c3ccoc3)C[C@]21C,0.06,304,18,582,228,0.75
COC(=O)[C@@H]1C[C@H](OC(=O)/C=C/c2ccc(OC)cc2)C(=O)[C@H]2[C@@]1(C)CC[C@H]1C(=O)O[C@H](c3ccoc3)C[C@]21C,–,135,> 10000,21,> 10000,–
C/C=C(\C)C(=O)O[C@H]1C[C@@H](C(=O)OC)[C@]2(C)CC[C@H]3C(=O)O[C@H](c4ccoc4)C[C@]3(C)[C@H]2C1=O,–,153,> 10000,477,> 10000,–
COC(=O)[C@@H]1C[C@H](OC(=O)/C=C/c2cc(OC)ccc2OC)C(=O)[C@H]2[C@@]1(C)CC[C@H]1C(=O)O[C@H](c3ccoc3)C[C@]21C,–,581,> 10000,38,> 10000,–
COC(=O)[C@@H]1C[C@H](OC(=O)/C=C/c2ccc(C(F)(F)F)cc2)C(=O)[C@H]2[C@@]1(C)CC[C@H]1C(=O)O[C@H](c3ccoc3)C[C@]21C,1,> 10000,> 10000,642,> 10000,1
COC(=O)[C@@H]1C[C@H](OC(=O)/C=C/c2ccccc2OC)C(=O)[C@H]2[C@@]1(C)CC[C@H]1C(=O)O[C@H](c3ccoc3)C[C@]21C,–,64.9,> 10000,10,> 10000,–
COC(=O)[C@@H]1C[C@H](OC(=O)/C=C/c2cc(C(F)(F)F)ccc2C(F)(F)F)C(=O)[C@H]2[C@@]1(C)CC[C@H]1C(=O)O[C@H](c3ccoc3)C[C@]21C,–,> 10000,> 10000,1210,5870,–
COC(=O)[C@@H]1C[C@H](OC(=O)/C=C/c2ccccc2C(F)(F)F)C(=O)[C@H]2[C@@]1(C)CC[C@H]1C(=O)O[C@H](c3ccoc3)C[C@]21C,–,130,> 10000,20,> 10000,–
C/C=C/C(=O)O[C@H]1C[C@@H](C(=O)OC)[C@]2(C)CC[C@H]3C(=O)O[C@H](c4ccoc4)C[C@]3(C)[C@H]2C1=O,21,25.3,540,11,> 10000,–
COC(=O)[C@@H]1C[C@H](OC(=O)/C=C/c2cc(OC)c(OC)c(OC)c2)C(=O)[C@H]2[C@@]1(C)CC[C@H]1C(=O)O[C@H](c3ccoc3)C[C@]21C,–,> 10000,> 10000,1800,> 10000,–
COC(=O)[C@@H]1C[C@H](OC(=O)/C=C/c2ccccc2[N+](=O)[O-])C(=O)[C@H]2[C@@]1(C)CC[C@H]1C(=O)O[C@H](c3ccoc3)C[C@]21C,–,148,> 10000,33,> 10000,–
C=CCC(=O)O[C@H]1C[C@@H](C(=O)OC)[C@]2(C)CC[C@H]3C(=O)O[C@H](c4ccoc4)C[C@]3(C)[C@H]2C1=O,–,–,–,–,3260,–
C=C(C)CC(=O)O[C@H]1C[C@@H](C(=O)OC)[C@]2(C)CC[C@H]3C(=O)O[C@H](c4ccoc4)C[C@]3(C)[C@H]2C1=O,60,6,362,25,> 10000,–
COC(=O)[C@@H]1C[C@H](OC(=O)/C=C/c2ccc3c(c2)OCO3)C(=O)[C@H]2[C@@]1(C)CC[C@H]1C(=O)O[C@H](c3ccoc3)C[C@]21C,8.7,323,2820,50,> 10000,–
COC(=O)[C@@H]1C[C@H](OC(=O)/C=C/c2ccc(OC)cc2OC)C(=O)[C@H]2[C@@]1(C)CC[C@H]1C(=O)O[C@H](c3ccoc3)C[C@]21C,–,162,> 10000,27,> 10000,–
COC(=O)[C@@H]1C[C@H](OC(=O)/C=C/c2cccnc2)C(=O)[C@H]2[C@@]1(C)CC[C@H]1C(=O)O[C@H](c3ccoc3)C[C@]21C,–,> 10000,334,1760,4890,–
C=CC(=O)O[C@H]1C[C@@H](C(=O)OC)[C@]2(C)CC[C@H]3C(=O)O[C@H](c4ccoc4)C[C@]3(C)[C@H]2C1=O,54,18.1,979,137,> 10000,–
C=CC(C)C(=O)O[C@H]1C[C@@H](C(=O)OC)[C@]2(C)CC[C@H]3C(=O)O[C@H](c4ccoc4)C[C@]3(C)[C@H]2C1=O (some centres undefined),15,28.8,439,37,3030,105
COC(=O)[C@@H]1C[C@H](OC(=O)/C=C/c2ccc([N+](=O)[O-])cc2)C(=O)[C@H]2[C@@]1(C)CC[C@H]1C(=O)O[C@H](c3ccoc3)C[C@]21C,–,281,> 10000,32,> 10000,–
COC(=O)[C@@H]1C[C@H](OC(=O)/C=C/c2ccccc2)C(=O)[C@H]2[C@@]1(C)CC[C@H]1C(=O)O[C@H](c3ccoc3)C[C@]21C,5.4,9.6,52,7,700,73
C=C(C)C(=O)O[C@H]1C[C@@H](C(=O)OC)[C@]2(C)CC[C@H]3C(=O)O[C@H](c4ccoc4)C[C@]3(C)[C@H]2C1=O,–,34,> 10000,–,7820,221
COC(=O)[C@@H]1C[C@H](OC(=O)C=C(C)C)C(=O)[C@H]2[C@@]1(C)CC[C@H]1C(=O)O[C@H](c3ccoc3)C[C@]21C,0.73,385,284,698,2630,6.8

# — ChEMBL document CHEMBL3351980, “Michael acceptor approach to the design of new salvinorin A-based high affinity ligands for the kappa-opioid receptor” (Eur J Med Chem, 2014)
